Converted amounts (≈) assume the structure as drawn.
Experiments:
Assay type in all cases: functional
Human alphaherpesvirus 2 [1] = assay: Minimum inhibitory concentration (MIC) required to reduce HSV-2 strain (Lyons) induced cytopathogenicity in primary rabbit kidney cell cultures
Summary of the method: (§1)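 Primary rabbit kidney cell cultures were infected with virus and treated with compound. The MIC is the concentration that reduces virus-induced cytopathogenicity by 50%. Cytotoxicity was scored as microscopically visible alteration of normal cell morphology, with 400 μg/mL the highest concentration tested.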

Homo sapiens = species on record: Homo sapiens; assay: Minimum inhibitory concentration (MIC) required to inhibit proliferation of human lymphoblast Raji
Summary of the method: (§2)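 Cell proliferation assay. Cultures were exposed to compound during their linear growth phase, and growth was monitored. The MIC is the concentration that inhibits cell proliferation by 50%.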

L1210 [2] = assay: Minimum inhibitory concentration (MIC) required to inhibit proliferation of murine leukemia L1210 (TK-); conditions: Mus musculus; summary of the method: as §2
Rattus norvegicus = species on record: Rattus norvegicus; assay: Minimum inhibitory concentration (MIC) required to inhibit proliferation of Novikoff rat hepatoma; summary of the method: as §2
[3] = tested on: Vesicular stomatitis virus; assay: Minimum inhibitory concentration (MIC) required to reduce vesicular stomatis virus induced cytopathogenicity in primary rabbit kidney cell cultures; summary of the method: as §1
Human alphaherpesvirus 1 [4] = assay: Minimum inhibitory concentration (MIC) required to reduce thymidine kinase deficient HSV-1 induced cytopathogenicity in primary rabbit kidney cell cultures
Summary of the method: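 The virus was a dThd kinase-deficient mutant of HSV-1 strain B2006, passaged several times in primary rabbit kidney cells. The MIC is the concentration that reduces cytopathogenicity by 50% in primary rabbit kidney cell cultures. Cytotoxicity was scored by microscopic cell morphology, up to 400 μg/mL.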

Human alphaherpesvirus 1 [5] = assay: Minimum inhibitory concentration (MIC) required to reduce Herpes simplex virus (HSV-1) KOS strain induced cytopathogenicity in primary rabbit kidney cell cultures; summary of the method: as §1
L1210 [6] = assay: Minimum inhibitory concentration (MIC) required to inhibit proliferation of murine leukemia L1210 (wild type); conditions: Mus musculus; summary of the method: as §2
Human alphaherpesvirus 2 [7] = assay: Minimum inhibitory concentration (MIC) required to reduce HSV-2 strain G induced cytopathogenicity in primary rabbit kidney cell cultures; summary of the method: as §1
Human alphaherpesvirus 1 [8] = assay: Minimum inhibitory concentration (MIC) required to reduce HSV-1 strain McIntyre induced cytopathogenicity in primary rabbit kidney cell cultures; summary of the method: as §1
Human alphaherpesvirus 1 [9] = assay: Minimum inhibitory concentration (MIC) required to reduce HSV-1 strain (F) induced cytopathogenicity in primary rabbit kidney cell cultures; summary of the method: as §1
Mus musculus [10] = assay: The survival rate was evaluated for its effect of systemic treatment on NMRI mice infected intraperitoneally with HSV-1 (KOS) when administered intraperitoneally
Summary of the method: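 Mice were infected intraperitoneally with HSV-1 (KOS). Compound was given at 100 mg/kg per day from day 0 to day 4 postinfection, intraperitoneally, at 1 mg/mL in physiological saline with 10% propylene glycol, twice daily. Survivors were counted at day 20 postinfection.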

Mus musculus [11] = species on record: Mus musculus; assay: The survival rate was evaluated for its effect of systemic treatment on hairless (hr/hr) mice infected intracutaneously with HSV-1 (KOS) at percent concentration of 0.3
Mus musculus [12] = species on record: Mus musculus; assay: The survival rate was evaluated for its effect of systemic treatment on hairless (hr/hr) mice infected intracutaneously with HSV-1 (KOS) at percent concentration of 1
Mus musculus [13] = species on record: Mus musculus; assay: The survival rate was evaluated for its effect of systemic treatment on hairless (hr/hr) mice infected intracutaneously with HSV-1 (KOS) at percent concentration of 3
Mus musculus [14] = assay: The survival rate was evaluated for its effect of systemic treatment on NMRI mice infected intraperitoneally with HSV-1 (KOS) when administered perorally
Summary of the method: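 Mice were infected intraperitoneally with HSV-1 (KOS). Compound was given at 100 mg/kg per day from day 0 to day 4 postinfection, as a 2 mg/mL suspension in water by gavage once daily. Survivors were counted at day 20 postinfection.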

SMILES	MIC50 (Human alphaherpesvirus 2 [1])	MIC50 (Homo sapiens)	MIC50 (L1210 [2])	MIC50 (Rattus norvegicus)	MIC50 [3]	MIC50 (Human alphaherpesvirus 1 [4])	MIC50 (Human alphaherpesvirus 1 [5])	MIC50 (L1210 [6])	MIC50 (Human alphaherpesvirus 2 [7])	MIC50 (Human alphaherpesvirus 1 [8])	MIC50 (Human alphaherpesvirus 1 [9])	Survival rate (Mus musculus [10])	Survival rate (Mus musculus [11])	Survival rate (Mus musculus [12])	Survival rate (Mus musculus [13])	Survival rate (Mus musculus [14])
O=c1[nH]c(=O)n(C2CC(O)C(CO)C2)cc1/C=C/I (stereo not drawn)	7 µg/mL (≈ 18.5 µM)	> 200 µg/mL	> 200 µg/mL	> 200 µg/mL	> 400 µg/mL	> 400 µg/mL	0.07 µg/mL (≈ 0.185 µM)	> 200 µg/mL	2 µg/mL (≈ 5.29 µM)	0.07 µg/mL (≈ 0.185 µM)	0.1 µg/mL (≈ 0.264 µM)	–	–	–	–	–
Nc1nc(=O)n(C2CC(O)C(CO)C2)cc1/C=C/Br (stereo not drawn)	20 µg/mL (≈ 60.6 µM)	–	–	–	> 400 µg/mL	> 400 µg/mL	0.2 µg/mL (≈ 0.606 µM)	–	20 µg/mL (≈ 60.6 µM)	0.2 µg/mL (≈ 0.606 µM)	0.1 µg/mL (≈ 0.303 µM)	–	–	–	–	–
O=c1[nH]c(=O)n([C@H]2C[C@H](O)[C@@H](CO)O2)cc1/C=C/I	2 µg/mL (≈ 5.26 µM)	21.1 µg/mL (≈ 55.5 µM)	5.1 µg/mL (≈ 13.4 µM)	4.6 µg/mL (≈ 12.1 µM)	> 400 µg/mL	> 10 µg/mL	0.007 µg/mL (≈ 0.0184 µM)	16.3 µg/mL (≈ 42.9 µM)	2 µg/mL (≈ 5.26 µM)	0.02 µg/mL (≈ 0.0526 µM)	0.02 µg/mL (≈ 0.0526 µM)	–	–	–	–	–
O=c1[nH]c(=O)n([C@@H]2C[C@H](CO)[C@@H](O)C2)cc1I	20 µg/mL (≈ 56.8 µM)	> 200 µg/mL	> 200 µg/mL	22.8 µg/mL (≈ 64.7 µM)	> 400 µg/mL	> 400 µg/mL	0.2 µg/mL (≈ 0.568 µM)	> 200 µg/mL	40 µg/mL (≈ 114 µM)	0.2 µg/mL (≈ 0.568 µM)	0.2 µg/mL (≈ 0.568 µM)	–	–	–	–	–
NC1NC(=O)N([C@H]2C[C@H](O)[C@@H](CO)O2)C=C1/C=C/Br (stereo partly drawn)	9 µg/mL (≈ 26.9 µM)	–	–	–	> 400 µg/mL	–	0.07 µg/mL (≈ 0.209 µM)	–	7 µg/mL (≈ 20.9 µM)	0.06 µg/mL (≈ 0.18 µM)	0.07 µg/mL (≈ 0.209 µM)	–	–	–	–	–
O=c1[nH]c(=O)n([C@H]2C[C@@H](CO)[C@H](O)C2)cc1/C=C/Br	7 µg/mL (≈ 21.1 µM)	> 200 µg/mL	> 200 µg/mL	> 200 µg/mL	> 400 µg/mL	> 400 µg/mL	0.07 µg/mL (≈ 0.211 µM)	> 200 µg/mL	20 µg/mL (≈ 60.4 µM)	0.04 µg/mL (≈ 0.121 µM)	0.07 µg/mL (≈ 0.211 µM)	3	0	0	2	0
O=c1[nH]c(=O)n([C@H]2C[C@H](O)[C@@H](CO)O2)cc1I [IDOXURIDINE]	0.2 µg/mL (≈ 0.565 µM)	4.7 µg/mL (≈ 13.3 µM)	> 500 µg/mL	5.5 µg/mL (≈ 15.5 µM)	> 400 µg/mL	> 400 µg/mL	0.2 µg/mL (≈ 0.565 µM)	35.6 µg/mL (≈ 101 µM)	0.7 µg/mL (≈ 1.98 µM)	0.2 µg/mL (≈ 0.565 µM)	0.2 µg/mL (≈ 0.565 µM)	–	–	–	–	–

Source: ChEMBL document CHEMBL1123080, “Synthesis and antiviral activity of the carbocyclic analogues of (E)-5-(2-halovinyl)-2'-deoxyuridines and (E)-5-(2-halovinyl)-2'-deoxycytidines” (1985)
